Reference: ChEMBL document CHEMBL2176910, “Identification of small molecule inhibitors of amyloid β-induced neuronal apoptosis acting through the imidazoline I(2) receptor” (J Med Chem, 2012)
Active and inactive are the calls of the source. The calls are words filed in the database; no cut-off is given here.

Columns and labels:
[1] = species on record: Mus musculus; assay: Inhibition of imidazole receptor 2 in mouse hippocampal neurons assessed as reduction in tPA-induced Erk1/2 activation at 30 uM pre-incubated for 4 hrs before tPA stimulation by ELISA; details: Hippocampus
Procedure, shortened: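 Primary mouse hippocampal neurons were stimulated with tPA (20 μg/mL, 1 h) with or without compound at 30 μM. Phospho-Erk1/2 was measured by ELISA with a phospho-specific antibody and normalized to total Erk1/2. Untreated cultures set the lower limit and tPA alone the upper limit.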

[2] = target: Melanocortin receptor 4 (Homo sapiens) (UniProt P32245); assay: Inhibition of radioligand binding to MC4R at 10 uM
Melanocortin receptor 4 (Homo sapiens), sequence (P32245 whole entry): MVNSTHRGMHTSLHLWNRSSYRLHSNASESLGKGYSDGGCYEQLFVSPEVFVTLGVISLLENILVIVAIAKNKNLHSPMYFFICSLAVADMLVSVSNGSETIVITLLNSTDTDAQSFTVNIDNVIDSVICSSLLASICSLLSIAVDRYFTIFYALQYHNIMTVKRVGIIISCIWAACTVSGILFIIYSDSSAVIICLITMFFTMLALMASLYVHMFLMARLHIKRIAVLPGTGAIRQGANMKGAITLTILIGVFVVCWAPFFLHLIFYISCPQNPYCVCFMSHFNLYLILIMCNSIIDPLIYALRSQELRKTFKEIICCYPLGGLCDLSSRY

[3] = Inhibition of radioligand binding to alpha2 adrenergic receptor at 10 uM
Procedure, shortened: (§1)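 Part of an in vitro radioligand binding panel. Each target was tested against a potent standard radioligand for that site. The read-out was percent inhibition of specific binding, reported as an average value.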

[4] = target: D(2) dopamine receptor (Homo sapiens) (UniProt P14416); assay: Inhibition of radioligand binding to D2L receptor at 10 uM; procedure, shortened: as §1
D(2) dopamine receptor (Homo sapiens), sequence (P14416 whole entry): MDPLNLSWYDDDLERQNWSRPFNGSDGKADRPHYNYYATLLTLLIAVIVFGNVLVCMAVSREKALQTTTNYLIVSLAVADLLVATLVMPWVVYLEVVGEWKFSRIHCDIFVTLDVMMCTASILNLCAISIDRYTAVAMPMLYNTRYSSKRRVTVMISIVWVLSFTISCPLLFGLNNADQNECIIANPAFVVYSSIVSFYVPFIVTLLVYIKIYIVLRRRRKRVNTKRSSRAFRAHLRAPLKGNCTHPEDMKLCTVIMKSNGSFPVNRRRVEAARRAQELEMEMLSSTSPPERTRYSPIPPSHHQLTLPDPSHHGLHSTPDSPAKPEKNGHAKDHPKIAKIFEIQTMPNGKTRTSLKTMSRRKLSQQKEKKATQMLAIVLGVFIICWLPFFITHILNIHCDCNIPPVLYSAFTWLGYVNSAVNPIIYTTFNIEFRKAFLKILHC

[5] = target: T1, 5-hydroxytryptamine receptor 1A (Homo sapiens) (UniProt P08908); assay: Inhibition of radioligand binding to 5HT1A at 10 uM; procedure, shortened: as §1
T1 sequence (whole entry): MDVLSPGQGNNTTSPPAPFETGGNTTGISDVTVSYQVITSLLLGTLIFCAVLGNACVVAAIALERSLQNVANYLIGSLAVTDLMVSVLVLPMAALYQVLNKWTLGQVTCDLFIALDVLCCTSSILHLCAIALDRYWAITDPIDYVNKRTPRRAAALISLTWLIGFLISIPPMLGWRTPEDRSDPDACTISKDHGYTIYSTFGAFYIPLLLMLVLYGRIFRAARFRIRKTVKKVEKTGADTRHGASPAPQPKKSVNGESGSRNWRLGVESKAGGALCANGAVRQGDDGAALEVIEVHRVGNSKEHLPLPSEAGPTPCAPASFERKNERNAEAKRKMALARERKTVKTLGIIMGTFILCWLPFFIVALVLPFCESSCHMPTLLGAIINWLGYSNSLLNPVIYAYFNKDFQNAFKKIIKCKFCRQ

[6] = target: T2, 5-hydroxytryptamine receptor 2C (Homo sapiens) (UniProt P28335); assay: Inhibition of radioligand binding to 5HT2C at 10 uM; procedure, shortened: as §1
T2 sequence (whole entry): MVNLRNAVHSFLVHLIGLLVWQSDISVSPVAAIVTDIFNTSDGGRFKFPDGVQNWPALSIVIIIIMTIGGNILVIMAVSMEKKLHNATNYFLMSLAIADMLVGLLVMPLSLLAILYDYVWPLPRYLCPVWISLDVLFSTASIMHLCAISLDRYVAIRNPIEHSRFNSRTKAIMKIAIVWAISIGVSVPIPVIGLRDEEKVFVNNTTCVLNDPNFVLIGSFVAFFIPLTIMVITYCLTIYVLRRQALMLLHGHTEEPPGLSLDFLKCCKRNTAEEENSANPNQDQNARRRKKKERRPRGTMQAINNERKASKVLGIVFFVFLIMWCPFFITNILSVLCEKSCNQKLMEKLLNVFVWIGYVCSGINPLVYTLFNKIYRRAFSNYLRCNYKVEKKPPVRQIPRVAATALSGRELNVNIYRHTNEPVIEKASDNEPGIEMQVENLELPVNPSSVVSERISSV

[7] = target: T3, 5-hydroxytryptamine receptor 3A (Homo sapiens) (UniProt P46098); assay: Inhibition of radioligand binding to 5HT3 at 10 uM; procedure, shortened: as §1
T3 sequence (whole entry): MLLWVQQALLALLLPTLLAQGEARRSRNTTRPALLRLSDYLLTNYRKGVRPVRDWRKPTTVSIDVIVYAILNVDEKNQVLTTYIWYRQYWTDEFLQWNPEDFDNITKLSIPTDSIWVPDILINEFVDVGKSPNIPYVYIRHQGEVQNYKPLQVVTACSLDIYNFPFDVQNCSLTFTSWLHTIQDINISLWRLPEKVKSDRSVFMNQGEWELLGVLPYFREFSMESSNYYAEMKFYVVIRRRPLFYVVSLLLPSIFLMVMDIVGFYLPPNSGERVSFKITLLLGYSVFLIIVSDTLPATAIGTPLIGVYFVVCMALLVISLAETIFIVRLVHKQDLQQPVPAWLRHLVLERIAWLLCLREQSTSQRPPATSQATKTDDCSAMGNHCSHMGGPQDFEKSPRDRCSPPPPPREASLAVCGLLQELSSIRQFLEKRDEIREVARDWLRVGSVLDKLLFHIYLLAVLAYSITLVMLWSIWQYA

[8] = test system: Hippocampal neuron; assay: Neuroprotective activity in mouse hippocampal neurons assessed as Abeta-induced neuronal apoptosis at 30 uM pre-incubated for 4 hrs before Abeta challenge for 72 hrs by TUNEL assay (reference value: 100%); assay type: functional; details: Hippocampus
Procedure, shortened: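 Aggregated Aβ (20 μM, 72 h) was applied to primary mouse hippocampal neurons with or without compound at 30 μM. Apoptosis was scored by TUNEL as the percentage of positive nuclei among total nuclei, referred to Aβ alone (100%). Medium-only cells were the negative control and DNase the positive control. n = 4, mean ± SEM, two-tailed Student's test.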

[9] = test system: Hippocampal neuron; assay: Neuroprotective activity against Abeta-induced neuronal apoptosis in mouse hippocampal neurons assessed as reduction in DNA fragmentation at 30 uM pre-incubated for 4 hrs before Abeta challenge for 72 hrs by immunofluorescence microscopy; assay type: functional, tissue-based; details: Hippocampus
Procedure, shortened: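 Primary mouse hippocampal neurons were exposed to Aβ (20 μM, 72 h) alone or with compound. Double immunofluorescence microscopy was then run for DNA fragmentation (TUNEL, green) and total neuronal nuclei (NeuN, red), with merged images. DNase-treated cells served as positive control.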

[10] = target: Nischarin (Homo sapiens, UniProt Q9Y2I1); assay: Inhibition of radioligand binding to imidazole receptor 1 at 10 uM
Nischarin, sequence (Q9Y2I1 whole entry): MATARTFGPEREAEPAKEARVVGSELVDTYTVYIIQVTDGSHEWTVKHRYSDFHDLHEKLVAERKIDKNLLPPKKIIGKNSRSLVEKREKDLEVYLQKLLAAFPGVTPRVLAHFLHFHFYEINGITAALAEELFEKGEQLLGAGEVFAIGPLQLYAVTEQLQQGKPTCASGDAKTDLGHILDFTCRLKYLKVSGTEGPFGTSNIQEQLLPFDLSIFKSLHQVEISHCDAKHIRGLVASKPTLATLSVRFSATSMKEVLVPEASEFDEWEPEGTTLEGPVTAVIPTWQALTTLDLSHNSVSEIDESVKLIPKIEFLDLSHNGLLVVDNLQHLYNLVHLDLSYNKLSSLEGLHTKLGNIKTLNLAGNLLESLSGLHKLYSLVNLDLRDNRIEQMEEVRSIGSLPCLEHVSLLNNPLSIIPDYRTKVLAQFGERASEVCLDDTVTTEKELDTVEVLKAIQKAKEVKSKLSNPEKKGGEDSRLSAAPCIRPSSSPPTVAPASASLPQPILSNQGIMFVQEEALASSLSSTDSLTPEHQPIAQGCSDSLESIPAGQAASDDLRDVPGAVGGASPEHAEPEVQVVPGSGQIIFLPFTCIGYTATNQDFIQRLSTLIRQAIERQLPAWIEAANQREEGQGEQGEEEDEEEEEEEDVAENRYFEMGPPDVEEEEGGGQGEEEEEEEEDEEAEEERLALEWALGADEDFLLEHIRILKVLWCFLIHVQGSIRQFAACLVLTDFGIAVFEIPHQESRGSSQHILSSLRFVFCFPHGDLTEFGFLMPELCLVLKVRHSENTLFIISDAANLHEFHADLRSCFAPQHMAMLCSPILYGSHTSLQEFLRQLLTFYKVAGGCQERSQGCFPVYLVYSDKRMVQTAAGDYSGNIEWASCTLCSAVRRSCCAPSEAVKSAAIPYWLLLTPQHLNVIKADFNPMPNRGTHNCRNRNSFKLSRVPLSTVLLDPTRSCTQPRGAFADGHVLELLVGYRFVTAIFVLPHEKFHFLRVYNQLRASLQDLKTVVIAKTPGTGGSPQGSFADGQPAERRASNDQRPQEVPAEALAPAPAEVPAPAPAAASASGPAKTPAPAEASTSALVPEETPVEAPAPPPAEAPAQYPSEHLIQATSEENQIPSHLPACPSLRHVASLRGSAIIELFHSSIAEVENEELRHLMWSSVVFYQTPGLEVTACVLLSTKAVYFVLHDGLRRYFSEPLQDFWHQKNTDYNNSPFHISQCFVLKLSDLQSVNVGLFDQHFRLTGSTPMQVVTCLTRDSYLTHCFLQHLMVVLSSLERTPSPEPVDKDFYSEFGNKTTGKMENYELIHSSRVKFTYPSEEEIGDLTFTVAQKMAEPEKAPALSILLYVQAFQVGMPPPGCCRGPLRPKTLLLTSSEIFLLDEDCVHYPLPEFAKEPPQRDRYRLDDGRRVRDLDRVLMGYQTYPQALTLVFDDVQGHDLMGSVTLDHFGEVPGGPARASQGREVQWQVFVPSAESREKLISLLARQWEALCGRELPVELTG

[11] = target: Kappa-type opioid receptor (Homo sapiens) (UniProt P41145); assay: Inhibition of radioligand binding to KOP receptor at 10 uM; procedure, shortened: as §1
Kappa-type opioid receptor (Homo sapiens), sequence (P41145 whole entry): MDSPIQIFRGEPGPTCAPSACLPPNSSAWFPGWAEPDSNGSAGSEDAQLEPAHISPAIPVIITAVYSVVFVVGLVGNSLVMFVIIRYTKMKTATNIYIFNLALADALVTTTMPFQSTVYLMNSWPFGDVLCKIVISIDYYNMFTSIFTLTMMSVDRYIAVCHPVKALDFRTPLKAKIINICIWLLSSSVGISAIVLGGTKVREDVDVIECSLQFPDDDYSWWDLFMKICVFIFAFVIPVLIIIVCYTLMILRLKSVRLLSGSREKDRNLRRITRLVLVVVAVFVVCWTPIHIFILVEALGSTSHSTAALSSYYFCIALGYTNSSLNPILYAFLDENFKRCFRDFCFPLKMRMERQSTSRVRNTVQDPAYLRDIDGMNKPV

[12] = target: Muscarinic acetylcholine receptor M3 (Homo sapiens) (UniProt P20309); assay: Inhibition of radioligand binding to muscarinic M3 receptor at 10 uM; procedure, shortened: as §1
Muscarinic acetylcholine receptor M3 (Homo sapiens), sequence (P20309 whole entry, looked up): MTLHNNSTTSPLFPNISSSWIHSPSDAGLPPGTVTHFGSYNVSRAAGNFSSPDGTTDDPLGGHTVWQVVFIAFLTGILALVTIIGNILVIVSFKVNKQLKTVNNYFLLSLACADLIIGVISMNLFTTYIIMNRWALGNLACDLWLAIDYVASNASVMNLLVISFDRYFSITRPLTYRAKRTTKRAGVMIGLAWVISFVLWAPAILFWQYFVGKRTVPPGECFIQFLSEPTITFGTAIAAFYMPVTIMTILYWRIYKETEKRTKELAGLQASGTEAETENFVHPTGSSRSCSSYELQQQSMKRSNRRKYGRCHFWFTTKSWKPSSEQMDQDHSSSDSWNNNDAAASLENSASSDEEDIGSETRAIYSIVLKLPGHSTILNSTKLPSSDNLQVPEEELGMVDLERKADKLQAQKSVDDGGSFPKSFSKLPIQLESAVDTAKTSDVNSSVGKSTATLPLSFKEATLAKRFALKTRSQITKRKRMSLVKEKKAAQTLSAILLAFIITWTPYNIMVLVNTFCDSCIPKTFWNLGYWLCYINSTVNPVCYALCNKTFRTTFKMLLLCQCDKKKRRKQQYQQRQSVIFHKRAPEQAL

SMILES	inhibition of tPA-induced Erk1/2 activation (active/inactive call) [1]	inhibition [2] [%]	inhibition [3] [%]	inhibition [4] [%]	inhibition [5] [%]	inhibition [6] [%]	inhibition [7] [%]	Activity [8]	Activity [9]	inhibition [10] [%]	inhibition [11] [%]	inhibition [12] [%]
CN(C)C(CN)c1ccccc1Cl (stereo unspecified)	Active	< 20	< 20	< 20	< 20	< 20	< 20	Active	Active	< 20	< 20	< 20
CN1CCNC(c2ccccc2)C1 (stereo unspecified)	Active	< 20	< 20	< 20	< 20	< 20	< 20	Active	Active	36	< 20	< 20
NCC12CCC3CC(CC3C1)C2 (stereo unspecified)	Active	< 20	< 20	< 20	< 20	< 20	< 20	Active	Active	< 20	< 20	< 20
